Results as given in ChEMBL document CHEMBL1145910, “5,6,7-trisubstituted 4-aminopyrido[2,3-d]pyrimidines as novel inhibitors of adenosine kinase” (J Med Chem, 2003).

Experiments:
Adenosine kinase [1] = molecular target: Adenosine kinase (Rattus norvegicus, UniProt Q64640); experiment: Inhibition adenosine kinase activity in rat brain in vitro; type: tissue-based
Adenosine kinase [2] = molecular target: Adenosine kinase (Homo sapiens, UniProt P55263); experiment: Inhibition of adenosine kinase activity in IMR-32 human neuroblastoma cells; type: cell-based
Chain of Adenosine kinase (Homo sapiens, UniProt P55263) (P55263 whole entry): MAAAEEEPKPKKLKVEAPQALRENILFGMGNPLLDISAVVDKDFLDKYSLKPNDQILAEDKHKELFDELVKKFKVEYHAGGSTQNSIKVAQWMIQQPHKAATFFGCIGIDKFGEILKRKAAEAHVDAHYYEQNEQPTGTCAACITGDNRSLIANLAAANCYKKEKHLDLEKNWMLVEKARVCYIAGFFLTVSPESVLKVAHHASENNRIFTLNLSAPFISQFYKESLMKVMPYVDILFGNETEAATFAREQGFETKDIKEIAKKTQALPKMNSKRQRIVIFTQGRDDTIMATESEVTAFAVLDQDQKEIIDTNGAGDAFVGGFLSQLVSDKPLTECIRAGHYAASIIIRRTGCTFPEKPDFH

Mus musculus = experiment: Percent maximal protective effect for hotplate analgesia in mice after 30 umol/kg intraperitoneal administration; type: functional
Procedure, shortened: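 Mice (n = 6-8 per group) tested on 55 °C hotplate 30 min after intraperitoneal dosing. %MPE = (postdrug latency − vehicle latency)/(cutoff latency − vehicle latency) × 100, cutoff 180 s; significance versus vehicle-treated mice at p < 0.05.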

Rattus norvegicus = experiment: Reduction in formalin induced nociception after 10 umol/kg intraperitoneal administration

Chain of Adenosine kinase (Rattus norvegicus, UniProt Q64640) (Q64640 whole entry): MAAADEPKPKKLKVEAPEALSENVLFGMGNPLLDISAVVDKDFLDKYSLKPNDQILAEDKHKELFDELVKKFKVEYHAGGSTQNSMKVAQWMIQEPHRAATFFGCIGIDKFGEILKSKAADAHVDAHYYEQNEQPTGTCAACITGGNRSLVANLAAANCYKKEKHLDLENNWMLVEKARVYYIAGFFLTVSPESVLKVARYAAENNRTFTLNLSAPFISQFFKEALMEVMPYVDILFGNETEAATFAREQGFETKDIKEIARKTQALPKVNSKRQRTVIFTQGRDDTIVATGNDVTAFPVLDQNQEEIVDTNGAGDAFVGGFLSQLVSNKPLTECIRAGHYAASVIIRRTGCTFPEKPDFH

Row | Compound | IC50 (Adenosine kinase [1]) | IC50 (Adenosine kinase [2]) | Max protective effect (Mus musculus) | Max protective effect (Rattus norvegicus)
1 | Clc1ccc(-c2cnc3c(N4CCOCC4)ncnc3n2)cc1 | 0.41 µM | 22 µM | – | –
2 | Nc1ncnc2nc(-c3ccc(N4CCOCC4)nc3)c(-c3ccc(F)cc3)c(-c3cccc(Br)c3)c12 | 0.005 µM | 0.197 µM | – | –
3 | Nc1ncnc2nc(-c3ccc(N4CCOCC4)nc3)c(Cc3ccccc3)c(-c3cccc(Br)c3)c12 | 0.063 µM | 0.45 µM | – | –
4 | CN(C)c1ccc(-c2nc3ncnc(N)c3c(-c3cc(Br)cs3)c2C2CC2)cn1 | 0.06 µM | 0.625 µM | – | –
5 | CN(C)c1ccc(-c2c(-c3ccc(N4CCOCC4)nc3)nc3ncnc(N)c3c2-c2cccc(Cl)c2)cc1 | 0.037 µM | 0.13 µM | – | –
6 | CN(C)c1ccc(-c2nc3ncnc(N)c3c(-c3cccc(Br)c3)c2C2CCCCC2)cn1 | 0.3 µM | > 1 µM | – | –
7 | Nc1ncnc2nc(-c3ccc(N4CCOCC4)nc3)c(-c3ccccc3)c(-c3cccc(Br)c3)c12 | 0.004 µM | 0.155 µM | – | –
8 | COCCN(C)c1ccc(-c2nc3ncnc(N)c3c(-c3cc(Br)cs3)c2-c2ccc(OC)c(OC)c2)cc1 | 0.00098 µM | 0.367 µM | – | –
9 | CN(C)c1ccc(-c2nc3ncnc(N)c3cc2-c2ccccc2)cc1 | 0.35 µM | 1.5 µM | – | –
10 | CC(C)c1ccc(-c2c(-c3ccc(N(C)C)cc3)nc3ncnc(N)c3c2-c2ccc(C(C)C)cc2)cc1 | 0.0067 µM | > 1 µM | – | –
11 | COC(=O)Cc1c(-c2cccs2)nc2ncnc(N)c2c1-c1cccc(Br)c1 | 0.003 µM | 0.163 µM | – | –
12 | CN(C)c1ccc(-c2nc3ncnc(N)c3c(-c3ccccc3)c2-c2ccccc2)cc1 | 0.016 µM | 0.25 µM | 77% | –
13 | COc1ccc(-c2c(-c3ccc(N(C)C)cc3)nc3ncnc(N)c3c2-c2cccc(Br)c2)cc1OC | 0.0031 µM | 0.35 µM | – | –
14 | CC(C)c1c(-c2ccc(N3CCOCC3)nc2)nc2ncnc(N)c2c1-c1cccc(Br)c1 | 0.4 µM | > 1 µM | – | –
15 | CN(C)c1ccc(-c2nc3ncnc(N)c3c(-c3cccc(Cl)c3)c2-c2ccccc2)cn1 | 0.005 µM | 0.13 µM | 56% | 39%
16 | Nc1ncnc2nc(-c3cccs3)c(-c3ccccc3)c(-c3ccccc3)c12 | 0.00055 µM | 0.049 µM | – | –
17 | COc1ccc(-c2c(-c3cccs3)nc3ncnc(N)c3c2-c2cc(Br)cs2)cc1OC | 0.00043 µM | 0.025 µM | – | –
18 | CN(C)c1ccc(-c2nc3ncnc(N)c3c(-c3ccccc3)c2-c2ccccc2)cn1 | 0.0032 µM | 0.053 µM | 50% | 38%
19 | Cc1ccc(-c2c(-c3cccs3)nc3ncnc(N)c3c2-c2ccc(C)c(F)c2)cc1F | 0.00025 µM | 0.288 µM | – | –
20 | CCCCCc1c(-c2ccc(N(C)C)nc2)nc2ncnc(N)c2c1-c1cccc(Br)c1 | 0.055 µM | 0.625 µM | – | –
